Compound activity from PubChem.
KDM4C inh = KDM4C (human) demethylase inhibition | GST-KDM4C 2-372, H3K9me3 peptide, LANCE TR-FRET | inhibition, % at 12.5 µM | actives 0.15% (n = 96,000) | AID 720574;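 active = mean replicate inhibition above about 25%, with at least 55% of replicates also reaching it, limit read from the data, passing the limit was not always enough; inconclusive = only one of those two conditions met; inactive = neither condition met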
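System: N-terminal GST-fused human GASC-1 (KDM4C) fragment, residues 2-372 / Amount: 10 nM GST-KDM4C in enzyme reaction / Also added: H3K9me3 peptide with Fe(II)/2OG / Times: 30 min demethylation and 1 h detection at room temperature / Signal: LANCE TR-FRET / Read-out basis: Fall in 671/618 emission ratio as inhibition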
T cruzi growth-1 = inhibitors of T. cruzi proliferation; actives 5.9% (n = 77,000); AID 624255; inhibition, % at 8.34 µM; T. cruzi beta-gal in NIH3T3, GalScreen luminescence, 90 h;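 active = mean inhibition above about 93%, with at least 55% of replicates each passing it, limit read from the data, passing the limit was not always enough; inconclusive = only one of those two conditions holds; inactive = neither condition holds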
IDH1 R132H inh = IDH1 R132H (human) inhibition. O75874. IDH1 R132H reductase, diaphorase/resazurin fluorescence, 60 min. inhibition, % at 10 µM. actives 0.18% (n = 70,000). AID 624101; in the data active = inhibition above about 34%; inconclusive = no clear call, values can overlap the other calls; inactive = below about 11%
Target sequence (O75874 whole entry R132H): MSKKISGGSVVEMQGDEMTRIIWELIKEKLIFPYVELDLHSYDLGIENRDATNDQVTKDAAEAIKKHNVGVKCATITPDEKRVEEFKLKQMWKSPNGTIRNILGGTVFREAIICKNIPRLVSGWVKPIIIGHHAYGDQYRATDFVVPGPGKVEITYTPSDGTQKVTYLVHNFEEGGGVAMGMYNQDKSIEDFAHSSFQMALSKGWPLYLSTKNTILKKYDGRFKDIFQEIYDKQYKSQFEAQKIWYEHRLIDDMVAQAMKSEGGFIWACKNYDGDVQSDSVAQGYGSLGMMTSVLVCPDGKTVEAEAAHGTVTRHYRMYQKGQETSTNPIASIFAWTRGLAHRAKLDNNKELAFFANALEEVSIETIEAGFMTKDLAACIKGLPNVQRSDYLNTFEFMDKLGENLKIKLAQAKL
T cruzi growth-2 = inhibitors of T. cruzi proliferation; AID 651739; T. cruzi beta-gal in NIH3T3, GalScreen luminescence, 90 h; actives 72% (n = 5,600); inhibition, % at 8.35 µM; shares compounds with T cruzi growth-1;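 active = mean replicate inhibition above about 95% and at least 55% of replicates individually reaching it, limit read from the data; inconclusive = only one of the two criteria is met; inactive = neither criterion is met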
T cruzi growth-3 = Trypanosoma cruzi proliferation inhibition | shares compounds with T cruzi growth-1 | T. cruzi beta-gal in NIH3T3, GalScreen luminescence, 90 h | inhibition, % at 2.09 µM | actives 21% (n = 5,600) | AID 651740;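 active = mean inhibition above about 95%, with at least 55% of replicates also reaching it, limit read from the data; inconclusive = meets just one of the two conditions; inactive = meets neither condition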
NIH3T3 tox = cytotoxicity in mouse NIH/3T3 fibroblasts; shares compounds with T cruzi growth-1; NIH/3T3 viability, CellTiter-Glo ATP luminescence, 90 h; cytotoxicity (signal decrease), % at 8.35 µM; actives 14% (n = 5,600);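 active = mean signal decrease across replicates above about 35% based on untreated-well scatter, with enough replicates individually passing, limit read from the data; inconclusive = no rule stated though some were filed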
3T3 cytotox 2 = cytotoxicity in mouse NIH/3T3 fibroblasts | shares compounds with T cruzi growth-1 | NIH/3T3 viability, CellTiter-Glo ATP luminescence, 90 h | inhibition, % at 24.9 µM | actives 56% (n = 5,600);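 active = mean loss of cell viability signal at or above a set limit, and enough replicates individually reaching it; inconclusive = meets only the mean limit or only the replicate share; inactive = meets neither condition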
Hits are given with their value; . = inactive; ? = inconclusive; / = no result given; ! = repeats disagree. Many of the other results were omitted from the sample, so hits are more common in it than they were.

SMILES	KDM4C inh	T cruzi growth-1	IDH1 R132H inh	T cruzi growth-2	T cruzi growth-3	NIH3T3 tox	3T3 cytotox 2
CN(C)CC(=O)N1[C@@H](C#N)[C@H](c2ccc(C#CC3CC3)cc2)[C@@H]1CO	.	96	/	97	.	.	.
N#Cc1ccc(-c2ccc([C@H]3[C@@H](CO)N4CCCCN(C(=O)Nc5ccc(F)cc5)C[C@@H]34)cc2)cc1	.	100	/	112	.	.	.
Cc1cccc(-c2nnc(SCC(=O)Nc3cc([N+](=O)[O-])ccc3C)o2)c1	/	/	.	/	/	/	/
COc1ccc(CCNc2nc(C)nc3c2sc2nc4c(cc23)COC(C)(C)C4)cc1OC	/	/	.	/	/	/	/
Cc1cc(C)c(S(=O)(=O)N(C)CC(=O)Nc2cccc(C)c2C)c(C)c1	/	/	.	/	/	/	/
Cn1c(SCC(=O)Nc2cccc(C(F)(F)F)c2)nnc1-c1ccc(F)cc1	/	/	.	/	/	/	/
CS(=O)(=O)N1CCN(c2ccccc2NC(=O)c2ccc(N3CCCCC3)c([N+](=O)[O-])c2)CC1	/	/	.	/	/	/	/
C[C@@H]1CN([C@@H](C)CO)C(=O)c2cccc(NC(=O)c3nc4ccccc4s3)c2O[C@H]1CN(C)Cc1ccc(-c2ccccc2)cc1	.	.	/	/	/	/	/
O=C(Nc1ccc(S(=O)(=O)Nc2ncccn2)cc1)c1ccccc1Oc1ccccc1	/	/	.	/	/	/	/
O=C1/C(=C/c2ccc(N3CCOCC3)cc2)CCC1C1CCCC1 (centres undefined)	/	/	.	/	/	/	/
C[C@@H]1CN([C@@H](C)CO)C(=O)c2cc(NS(=O)(=O)c3ccc(Cl)cc3)ccc2O[C@@H](C)CCCCO[C@H]1CN(C)Cc1ccc(C(F)(F)F)cc1	.	?	.	.	113	104	106
C[C@H](CO)N1C[C@H](C)[C@@H](CN(C)S(=O)(=O)c2ccc(F)cc2)OCCCC[C@H](C)Oc2ccc(NS(=O)(=O)c3ccc(F)cc3)cc2C1=O	.	98.0	.	95.8	.	66.2	58.9
CO[C@@H](CN(C)C(=O)Nc1ccc(C(F)(F)F)cc1)[C@H](C)CN(Cc1ccccc1Cl)[C@H](C)CO	.	.	.	/	/	/	/
Cc1ccc(S(=O)(=O)N(C)C[C@H]2OCCCC[C@H](C)Oc3ccc(NC(=O)Nc4ccccc4)cc3C(=O)N([C@@H](C)CO)C[C@H]2C)cc1	.	.	.	/	/	/	/
C[C@H](CO)N1C[C@H](C)[C@@H](CN(C)Cc2cccc(F)c2)Oc2cc(-c3ccccc3)ccc2S1(=O)=O	.	107	/	.	.	43	101
O=C(COc1ccc(C(=O)Nc2cc(Cl)ccc2Cl)cc1)Nc1cccc2ccccc12	/	/	.	/	/	/	/
C[C@@H]1CN([C@H](C)CO)C(=O)c2cc(NC(=O)c3ccncc3)ccc2O[C@@H](C)CCCCO[C@H]1CN(C)Cc1ccccc1	.	98	.	.	.	.	.
C[C@@H]1CCCCO[C@H](CN(C)Cc2ccccc2)[C@H](C)CN([C@@H](C)CO)C(=O)c2cc(NC(=O)c3ccncc3)ccc2O1	.	.	/	/	/	/	/
Cc1cc(C(=O)Nc2ccc3c(c2)C(=O)N(C)[C@@H]2CC[C@H](CC(=O)NCc4ccc(-c5ccccc5)cc4)O[C@@H]2CO3)no1	.	103	/	?	?	78	75
N#C[C@H]1[C@H](c2ccc(C#CCC3CCCC3)cc2)[C@@H](CO)N1C(=O)CN1CCOCC1	.	.	/	/	/	/	/
Cc1c(C(=O)Nc2sc3c(c2C(=O)NC2CCS(=O)(=O)C2)CCCC3)oc2ccccc12 (centres undefined)	/	/	.	/	/	/	/
CC1(C)C=C(c2ccc(C3=CC(C)(C)NC(C)(C)C3)s2)CC(C)(C)N1	/	/	.	/	/	/	/
COc1ccc(NC(=O)Cc2coc3c(C)c(C)ccc23)c(OC)c1	/	/	.	/	/	/	/
C[C@H]1CN([C@@H](C)CO)C(=O)c2cc(NS(=O)(=O)c3ccc(F)cc3)ccc2O[C@@H]1CN(C)Cc1ccc(-c2ccccc2)cc1	.	?	.	106	.	.	103
COc1cc2c(cc1NC(=O)CSc1nnnn1C)oc1ccccc12	/	/	.	/	/	/	/
SMILES	KDM4C inh	T cruzi growth-1	IDH1 R132H inh	T cruzi growth-2	T cruzi growth-3	NIH3T3 tox	3T3 cytotox 2
N#C[C@@H]1[C@@H](c2ccccc2)[C@H](CO)N1S(=O)(=O)c1ccc(F)cc1	.	.	/	/	/	/	/
O=C(c1cccc(F)c1)N1CC(=O)N2[C@H](CO)[C@H](c3ccc(/C=C/c4ccccc4)cc3)[C@@H]2C1	.	/	/	/	/	/	/
C[C@@H]1CN([C@@H](C)CO)C(=O)c2cc(NC(=O)c3ccccc3)ccc2O[C@@H](C)CCCCO[C@@H]1CN(C)Cc1ccncc1	.	114	/	100	.	.	.
C[C@@H]1CN([C@H](C)CO)S(=O)(=O)c2ccc(-c3ccc(F)cc3)cc2O[C@@H]1CN(C)Cc1cccc(F)c1	.	.	/	/	/	/	/
N#Cc1cccc(-c2ccc3c(c2)[C@H]2[C@H](CCN2C(=O)c2ccc4c(c2)OCO4)[C@@H](CO)N3)c1	.	97	/	103	100	.	37
CC(C)CC#Cc1ccc2c(c1)O[C@@H](CN(C)Cc1ccccc1F)[C@@H](C)CN([C@H](C)CO)S2(=O)=O	.	?	.	97	108	.	105
C[C@H](CO)N1C[C@H](C)[C@H](CN(C)Cc2ccc(C(=O)O)cc2)OCc2cnnn2CCCC1=O	.	/	.	/	/	/	/
C[C@@H]1CN([C@@H](C)CO)S(=O)(=O)c2ccc(-c3ccncc3)cc2O[C@H]1CN(C)Cc1ccccc1	.	?	/	.	99	76	96
C[C@@H]1CCCCO[C@H](CN(C)Cc2ccccc2)[C@H](C)CN([C@@H](C)CO)C(=O)c2cc(NC(=O)c3ccccc3)ccc2O1	.	.	/	/	/	/	/
COc1ccc(NC(=O)C(C)NS(=O)(=O)c2ccc(F)cc2)cc1Cl (centres undefined)	/	/	.	/	/	/	/
Cc1ccc(C2CC(=O)c3cnc(NCCN4CCOCC4)nc3C2)cc1 (centres undefined)	/	/	.	/	/	/	/
COc1cccc(S(=O)(=O)N2CCCCN3[C@H](C2)[C@@H](c2ccc(-c4cccnc4)cc2)[C@@H]3CO)c1	.	114	/	112	.	.	51
CC(C)C(=O)Nc1ccc2c(c1)C(=O)N(C)[C@H]1CC[C@@H](CC(=O)NCc3ccccc3)O[C@@H]1CO2	.	.	/	/	/	/	/
C[C@H](CO)N1C[C@H](C)[C@H](CN(C)Cc2ccccn2)Oc2cc(C#CCN(C)C)ccc2S1(=O)=O	.	.	.	/	/	/	/
Cc1ccc(C(C)C)c(OCc2ccc(C(=O)Nc3sc4c(c3C#N)CCCC4)o2)c1	/	/	.	/	/	/	/
